This note sets out measurements from PubChem BioAssay.

A short description of experiment [1]: inhibitors of TNFa-induced NFkB p65 translocation, primary screen, imaging, HUVEC, MLSMR starter and 10KST1 sets (AID 438;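 active = inhibition above 20% together with a positive visual image hit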;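 also: compound added about 3h40 before a 20 min TNFalpha stimulation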;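 as to inhibition: signal is the nuclear over cytoplasmic p65 intensity ratio per well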). The following applies: HUVEC TNFa-induced p65 nuclear translocation; cell count: measured here: nuclei count (cytotoxicity indicator), at 2.08 µM; inhibition: at 2 µM, stronger effect = higher value, 0% TNFa-plus-vehicle, 100% no-TNFa wells.
Experiment [2] can be described thus: inhibitors of mutant huntingtin aggregation, primary screen, imaging, exon1htt(103Q)mCFP cells, high-content imaging (AID 483;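 active = visual image review flags a hit and inhibition of aggregation exceeds 20%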;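 also: compound exposure lasted 3 days before fixation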;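 as to nuclei count: percent of the per-plate median nuclei count of sample wells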). The following applies: exon1htt(103Q)mCFP cell line, aggregate imaging, at 2 µM; inhibition of aggregation: stronger effect = higher value; nuclei count: measured here: cell count, toxicity.
Experiment [3] in a line: inhibitors of E-selectin induction by TNFa, primary screen, imaging, HUVEC, immunofluorescence, MLSMR starter and 10KST1 sets (AID 487;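 active = visually confirmed hit in the image check and inhibition above 20%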;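 as to inhibition: signal is fraction of cell area covered by stained E-selectin grains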;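 as to nuclei count: 100% = median nuclei count of all wells on the same plate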). To be noted: HUVEC TNFalpha-induced E-selectin immunofluorescence imaging, at 2 µM; inhibition: stronger effect = higher value; nuclei count: measured here: cell number, toxicity.
The target of experiment [4] is Voltage-gated potassium channel subunit beta-2 (Rattus norvegicus) (UniProt P62483). The experiment can be described thus: KvBeta enzyme negative modulators, primary screen, biochemical, NADPH fluorescence (AID 622;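 active = fluorescence slope higher than the sample average by over 3 SD, cut at about -0.22 in these data, passing the limit was not always enough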;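 also: slope of raw intensity against log time taken from 70 to 1610 s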). To be noted: recombinant KvBeta, 4-cyanobenzaldehyde reduction, at 10 µM, stronger effect = higher value.
Experiment [5] shares this target. The experiment can be described thus: KvBeta positive modulators, primary screen, biochemical, NADPH fluorescence (AID 623).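 Also: fluorescence intensity change per second fitted from 20 to 320 s.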 To be noted: Recombinant KvBeta, NADPH fluorescence decrease slope, 10 min; at 10 µM; stronger effect = lower value.
In experiment [6] the target is Alpha-2C adrenergic receptor (Homo sapiens) (UniProt P18825). The experiment can be described thus: modulators of alpha2C/GIRK thallium flux, primary screen, cell-based, HEK293 alpha2C/GIRK1/2 (AID 624;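 active = fluorescence slope after compound addition differing from the mean of all screened samples at 99.7% confidence, in either direction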;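 also: slope of fluorescence ratio to pre-addition baseline per second over 15 to 24 s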). To be noted: thallium flux BTC fluorescence, at 10 µM, actives lie on both sides.
A short description of experiment [7]: inhibitors of larval lipid processing in zebrafish, primary screen, whole organism, PED6 fluorescence, gall bladder and intestine (AID 686;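 active = a full or partial loss of lipid-probe fluorescence in the fish gall bladder, intestine or both, judged by eye; inactive = no fluorescence loss, or compound toxic to the fish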;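 also: signal comes from phospholipase A2 cleavage of quenched PED6 carried via bile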). To be noted: Zebrafish larvae PED6 lipid processing, fluorescence scoring; screened at 20 µM (by protocol). Put shortly: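 Doses: 20 µM single dose. Test system: live zebrafish larvae aged 5-7 days, whole organism. Quantity: five larvae per well. Measured by: By-eye fluorescence microscopy. Reagent: ingested quenched lipid PED6 at 100 nM. Read-out: visual per-well fluorescence inhibition score. Times: overnight exposure of larvae to compound plus PED6.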

Experiment [8] is described as follows: inhibitors of Sendai virus-induced IRF3 signaling, primary screen, TLR/RLR signaling modifier project, cell-based, Sendai virus stimulus, luciferase, 10K MLSCN set (AID 602276;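 active = inhibition at or above 50% at 10 µM; inactive = inhibition below 50%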;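 also: firefly luciferase from ISG56 promoter only with Renilla not read in this screen; 0% = Sendai virus plus DMSO and 100% = medium plus DMSO without virus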). The following applies: HEK293 RL24 IRF3 luciferase reporter, at 10 µM, stronger effect = higher value. A general note: Reporter assays use an easily measured gene product as a stand-in for the process of interest.

Experiment [9] is described as follows: inhibitors of poly I:C-induced TLR3 signaling, primary screen, cell-based, poly I:C stimulus, luciferase, 10K MLSCN set (AID 602277;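 active = inhibition of the reporter signal at or above 50%; inactive = inhibition below 50%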). The following applies: HEK293-TLR3 RL24 IRF3 luciferase reporter, at 10 µM, stronger effect = higher value.

The term inhibition denotes the relative decrease from the control value, in per cent.

Active and inactive are the calls of the source.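 The calls were made as follows, unless noted: active = NADPH fluorescence slope more negative than the mean of all samples by about 3 SD, 99.7% confidence; inactive = the rest.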

Sequence of Voltage-gated potassium channel subunit beta-2 (Rattus norvegicus) (P62483 whole entry, looked up): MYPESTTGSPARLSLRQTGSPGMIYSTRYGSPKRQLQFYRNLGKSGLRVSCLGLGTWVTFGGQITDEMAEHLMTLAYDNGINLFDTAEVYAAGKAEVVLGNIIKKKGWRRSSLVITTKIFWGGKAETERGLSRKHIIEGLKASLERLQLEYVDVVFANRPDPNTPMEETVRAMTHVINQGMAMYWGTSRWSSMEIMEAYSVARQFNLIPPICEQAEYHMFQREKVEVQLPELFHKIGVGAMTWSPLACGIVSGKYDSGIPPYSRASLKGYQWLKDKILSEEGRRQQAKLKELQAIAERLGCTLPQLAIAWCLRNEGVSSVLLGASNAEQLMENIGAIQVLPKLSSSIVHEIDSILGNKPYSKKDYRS
Sequence of Alpha-2C adrenergic receptor (Homo sapiens) (P18825 whole entry, looked up): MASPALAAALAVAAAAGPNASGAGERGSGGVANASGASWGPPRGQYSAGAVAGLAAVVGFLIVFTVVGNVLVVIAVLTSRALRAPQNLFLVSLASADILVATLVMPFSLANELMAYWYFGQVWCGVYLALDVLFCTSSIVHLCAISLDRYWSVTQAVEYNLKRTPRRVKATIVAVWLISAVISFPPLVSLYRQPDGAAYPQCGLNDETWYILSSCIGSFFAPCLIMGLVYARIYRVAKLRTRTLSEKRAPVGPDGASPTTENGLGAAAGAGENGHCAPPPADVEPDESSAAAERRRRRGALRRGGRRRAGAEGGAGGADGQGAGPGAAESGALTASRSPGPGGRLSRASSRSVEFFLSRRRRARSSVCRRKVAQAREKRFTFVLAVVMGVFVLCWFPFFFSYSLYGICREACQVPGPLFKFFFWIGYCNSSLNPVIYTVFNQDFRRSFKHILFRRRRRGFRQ

In the case of `Cc1nnc(SCc2nnc(-c3ccccc3Br)o2)n1-c1ccccc1`, in experiment [1], the cell count turned out to be 730. Moreover, the inhibition in experiment [1] was 14.5% (inactive); in experiment [3], -59.5% (inactive); in experiment [8] it was 6.33% (inactive); in [9] it was 8.93% (inactive). In addition, the inhibition of aggregation in [2] was 38.5% (inactive). The nuclei count in [2] turned out to be 87.5%; in experiment [3], 93.8%. Further, in [4], the fluorescence slope was -0.455 (inactive). Also, the NADPH fluorescence slope in experiment [5] is -4e-05 (inactive). Further, in experiment [6], the slope was 0.00597 (inactive). In addition, the outcome in [7] was inactive.
As to `C=CCC1(O)C(=O)Nc2ccccc21` (stereo unspecified), in experiment [1], the cell count was 585. Also, the inhibition in experiment [1] is -13.3% (inactive); in experiment [3], -66.6% (inactive); in experiment [8], 16.6% (inactive); in [9], 18.3% (inactive). The inhibition of aggregation in experiment [2] was -5.5% (inactive). The figures for the nuclei count in experiment [2] and in experiment [3] were 106% and 115%, respectively. In addition, the fluorescence slope in experiment [4] is -0.339 (inactive). Besides, in experiment [5], the NADPH fluorescence slope was -5.2e-05 (inactive). The slope in experiment [6] was 0.00522 (inactive). The molecule was called inactive in [7].
Turning to `CC(C)(C)NS(=O)(=O)c1ccc(CCC(=O)O)cc1`, the cell count in experiment [1] came out at 395. Moreover, the inhibition in experiment [1] was 4.2% (inactive); in experiment [3], -68.6% (inactive); in experiment [8], 9.55% (inactive); in experiment [9], 4.51% (inactive). For the same molecule, in experiment [2], the inhibition of aggregation was -0.1% (inactive). Further, the nuclei count in experiment [2] is 82.6%; in [3] it was 110%. The fluorescence slope in experiment [4] is -0.456 (inactive). Moreover, the NADPH fluorescence slope in [5] is -4.3e-05 (inactive). For the same molecule, the slope in experiment [6] is 0.00422 (inactive). In addition, in experiment [7], the result was inactive.
Consider `O=C(O)CCc1ccc(-c2ccc(F)cc2)n1CCC(=O)O`, for which, in [1], the cell count amounted to 422. The inhibition in experiment [1] was 1.8% (inactive); in experiment [3] it was -140% (inactive); in [8], 15.3% (inactive); in experiment [9] it was 19.9% (inactive). Further, the inhibition of aggregation in [2] was -12.9% (inactive). Besides, the nuclei count in experiment [2] stood at 118%; in [3], 120%. Moreover, the fluorescence slope in [4] is -0.427 (inactive). For the same molecule, in experiment [5], the NADPH fluorescence slope was -5.7e-05 (inactive). Besides, the slope in experiment [6] is 0.00497 (inactive). Besides, the outcome in [7] is “inactive; toxic”.
As for `CCn1c(SCC(N)=O)nnc1-c1ccc(S(=O)(=O)N2CCN(C)CC2)cc1`, the cell count in experiment [1] was determined as 736. The inhibition was -10.2% (inactive) in experiment [1], -11.3% (inactive) in experiment [3], -10.4% (inactive) in [8] and -10.4% (inactive) in experiment [9]. For the same molecule, the inhibition of aggregation in [2] is -23.3% (inactive). The figures for the nuclei count in [2] and in [3] were 118% and 129%, respectively. The fluorescence slope in [4] is -0.396 (inactive). In addition, the NADPH fluorescence slope in experiment [5] is -1.7e-05 (inactive). In experiment [6], the slope is 0.00446 (inactive). For the same molecule, the outcome in [7] was inactive.
Consider `COc1cccc2c(=O)cc(C)n(CC(=O)Nc3ccc(C)c(C)c3)c12`, for which, in experiment [1], the cell count worked out at 456. In addition, the inhibition in experiment [1] is 9.4% (inactive); in experiment [3] it was 46.9% (inactive); in experiment [8] it was 0.857% (inactive); in experiment [9], -0.697% (inactive). For the same molecule, the inhibition of aggregation in [2] is -8.4% (inactive). In addition, the nuclei count in experiment [2] turned out to be 50.1%; in [3], 85.2%. The fluorescence slope in [4] was -0.364 (inactive). Besides, the NADPH fluorescence slope in experiment [5] is -4.9e-05 (inactive). In addition, the slope in [6] is 0.00483 (inactive). Besides, the result in experiment [7] was inactive.
Turning to `C#CCOC(=O)C1C2C=CC(C2)C1C(=O)O` (stereo unspecified), the cell count in experiment [1] came out at 394. Also, the inhibition in [1] is 9.9% (inactive); in experiment [3], -317% (inactive); in experiment [8], 4.82% (inactive); in experiment [9], 0.62% (inactive). Further, the inhibition of aggregation in [2] is 7.3% (inactive). The nuclei count in experiment [2] is 87.7%; in experiment [3], 115%. The fluorescence slope in experiment [4] was -0.341 (inactive). Besides, the NADPH fluorescence slope in experiment [5] was -6.5e-05 (inactive). For the same molecule, the slope in experiment [6] was 0.00609 (inactive). For the same molecule, the result in experiment [7] was inactive.
In the case of `O=C(CN1C(=O)c2ccccc2C1=O)Nc1ccc(S(=O)(=O)NCC2CCCO2)cc1` (stereo unspecified), the cell count in experiment [1] was 389. The inhibition in experiment [1] was -6% (inactive); in experiment [3], -52.4% (inactive); in [8], -1.96% (inactive); in experiment [9], 98.2% (active). Further, the inhibition of aggregation in [2] was -2.4% (inactive). The nuclei count is 93.4% in experiment [2] and 107% in experiment [3]. The fluorescence slope in experiment [4] was -0.412 (inactive). Moreover, the NADPH fluorescence slope in experiment [5] was -2.5e-05 (inactive). In experiment [6], the slope is 0.00503 (inactive). The outcome in experiment [7] was inactive.
Take `COc1ccc(S(=O)(=O)N2CCN(S(=O)(=O)c3ccc4c(c3)OCCO4)CC2)cc1C`: in experiment [1], the cell count was 377. Further, the inhibition in experiment [1] is 4% (inactive); in experiment [3], 15.9% (inactive); in [8], 16.8% (inactive); in experiment [9] it was 26.6% (inactive). For the same molecule, the inhibition of aggregation in experiment [2] is -8.3% (inactive). Moreover, the nuclei count in experiment [2] is 114%; in experiment [3], 85%. Moreover, the fluorescence slope in [4] was -0.223 (inactive). For the same molecule, in experiment [5], the NADPH fluorescence slope was -5.5e-05 (inactive). Also, the slope in experiment [6] was 0.00641 (inactive). Moreover, the molecule was called inactive in experiment [7].
As to `CCc1n[nH]c2c1C(=O)CC(C)(C)C2`, in experiment [1], the cell count is 438. The inhibition in experiment [1] was -5.8% (inactive); in experiment [3], 19.5% (inactive); in [8], -8.61% (inactive); in experiment [9], -7.25% (inactive). Further, in [2], the inhibition of aggregation is 4.8% (inactive). In addition, the results for the nuclei count in experiment [2] and in [3] were 97.7% and 110%, respectively. The fluorescence slope in experiment [4] was -0.382 (inactive). For the same molecule, the NADPH fluorescence slope in [5] was -5e-05 (inactive). Besides, the slope in [6] was 0.00556 (inactive). Also, the call in experiment [7] was inactive.
For `COc1cc(CO)cc(-c2cc(CO)cc(OC)c2OC)c1OC`, the cell count in [1] is 547. The inhibition was 3.5% (inactive) in [1], 49.8% (inactive) in [3], 11.3% (inactive) in experiment [8] and 15.6% (inactive) in experiment [9]. The inhibition of aggregation in experiment [2] is 19.5% (inactive). Moreover, the nuclei count in experiment [2] stood at 76.2%; in [3], 60.6%. In addition, in experiment [4], the fluorescence slope was -0.367 (inactive). The NADPH fluorescence slope in experiment [5] was -5.9e-05 (inactive). In experiment [6], the slope was 0.00523 (inactive). Moreover, the call in experiment [7] was inactive.
`Cc1nc2c(-c3ccccc3)c(C)[nH]n2c(=O)c1Cl`: the cell count in [1] came out at 277. In addition, the inhibition in [1] was -8.3% (inactive); in experiment [3], -5.5% (inactive); in [8], -11.4% (inactive); in experiment [9], -22.1% (inactive). Besides, in experiment [2], the inhibition of aggregation is 2.3% (inactive). Further, the nuclei count was 109% in experiment [2] and 84.2% in experiment [3]. Also, the fluorescence slope in [4] is -0.485 (inactive). The NADPH fluorescence slope in experiment [5] is 3e-05 (inactive). Moreover, the slope in experiment [6] is 0.00434 (inactive). Moreover, the result in experiment [7] was inactive.
For the molecule `Cc1cccc(OCC(=O)Nc2cc(C)ccc2O)c1`, the cell count in experiment [1] stood at 311. The inhibition in [1] was 0.5% (inactive); in experiment [3], -15.1% (inactive); in [8], 10.8% (inactive); in experiment [9] it was 15.6% (inactive). Further, in experiment [2], the inhibition of aggregation was -9.5% (inactive). Also, the results for the nuclei count in experiment [2] and in [3] were 95.3% and 87.8%, respectively. The fluorescence slope in experiment [4] is -0.446 (inactive). The NADPH fluorescence slope in experiment [5] was -2.2e-05 (inactive). Also, the slope in experiment [6] was 0.00484 (inactive). Also, the molecule was classed as inactive in experiment [7].
